Laboratory results taken from ChEMBL document CHEMBL1133503 (J Med Chem, 2000).
pIC50: −log10 of the molar value.

Legend:
[1] = Concentration of drug required to reduce V-79 cell survival to 50% of controls in a SRB assay; format: functional, cell-based; settings: Cricetulus griseus, V79
Outline: (§1)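 V-79 cells (about 7 × 10³ per 100 μL) preincubated 24 h, then exposed to drug for 3 h under oxic conditions. Washed 5× with HBSS and grown 48 h more. Fixed with TCA and stained with SRB. Bound dye dissolved in 10 mM Tris, spotted on TLC and read by video densitometry. IC50 is the mean of triplicates in one experiment. Ratio is IC50 of sulfide over sulfoxide or sulfone.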

[2] = Relative cytotoxicity is expressed as the ratio of the IC50 values of the corresponding sulfide to sulfoxide or to sulfone; format: functional, Cricetulus griseus; outline: as §1
[3] = species on record: Rattus norvegicus; assay: Bioreduction experiment was conducted by incubation of the sulfoxides with rat liver S-9 fractions in anaerobic conditions (N2, without cofactors); format: functional; parameters: concentration or dose not given beside the values
Outline: (§2)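 Rat liver S-9 fraction incubated with sulfoxide at 37 °C for 30 min with shaking. Aerobic vials were left open to air. Anaerobic vials were purged with N2 for 10 min before the compound was injected. Cofactor was NADPH, benzaldehyde, 2-hydroxypyrimidine or acetaldehyde, or none. Controls were boiled S-9 and S-9 without cofactors. For menadione, S-9 was preincubated aerobically with 1 equiv for 30 min, then benzaldehyde was added. Sulfide or sulfone was measured by HPLC or TLC densitometry.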

[4] = species on record: Rattus norvegicus; assay: Bioreduction experiment was conducted by incubation of the sulfoxides with rat liver S-9 fractions in anaerobic conditions N2); format: functional; outline: as §2
[5] = species on record: Rattus norvegicus; assay: Reduction potential (SCE) determined by differential pulse polarography of the sulfoxides […]; format: functional
[6] = species on record: Rattus norvegicus; assay: Bioreduction experiment was conducted by incubation of the sulfoxides with rat liver S-9 fractions in aerobic conditions (N2, 2-hydroxypyrimidine); format: functional; outline: as §2
[7] = species on record: Rattus norvegicus; assay: Bioreduction experiment was conducted by incubation of the sulfoxides with rat liver S-9 fractions in aerobic conditions (N2, NADPH); format: functional; outline: as §2
[8] = species on record: Rattus norvegicus; assay: Bioreduction experiment was conducted by incubation of the sulfoxides with rat liver S-9 fractions in aerobic conditions (N2, acetaldehyde); format: functional; outline: as §2
[9] = species on record: Rattus norvegicus; assay: Bioreduction experiment was conducted by incubation of the sulfoxides with rat liver S-9 fractions in aerobic conditions (N2, menadione); format: functional; outline: as §2
[10] = species on record: Rattus norvegicus; assay: Bioreduction experiment was conducted by incubation of the sulfoxides with rat liver S-9 fractions in aerobic conditions (air, NADPH); format: functional; outline: as §2
[11] = species on record: Rattus norvegicus; assay: Bioreduction experiment was conducted by incubation of the sulfoxides with rat liver S-9 fractions in aerobic conditions (air, benzaldehyde); format: functional; outline: as §2
[12] = species on record: Rattus norvegicus; assay: Bioreduction experiment was conducted by incubation of the sulfoxides with rat liver S-9 fractions in aerobic conditions (air, control); format: functional; outline: as §2
[13] = species on record: Rattus norvegicus; assay: Bioreduction experiment was conducted by incubation of the sulfoxides with rat liver S-9 fractions in aerobic conditions (air, without cofactors); format: functional; outline: as §2
[14] = species on record: Rattus norvegicus; assay: Bioreduction experiment was conducted by incubation of the sulfoxides with rat liver S-9 fractions in anaerobic conditions (N2, benzaldehyde); format: functional; parameters: concentration or dose not given beside the values; outline: as §2
[15] = Concentration required to reduce cell survival to 10% of controls using V-79 cells in the clonogenic assay, in aerobic conditions; format: functional; settings: Cricetulus griseus, V79
Outline: (§3)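 V-79 cells (500 000 per bottle) grown 20 h in MEM with 10% FBS. Hypoxic set gassed 2 h at 37 °C with humidified 95% N2/5% CO2. Drug in ethanol/water or DMF injected through septa. Exposure 3 h under air or hypoxia. Cells trypsinised, counted by trypan blue, 500 plated in triplicate for 6–8 days. Colonies stained with crystal violet, survival relative to solvent control.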

[16] = Hypoxic selectivity expressed as the ratio of IC50 values in air and nitrogen; format: functional
[17] = Concentration required to reduce cell survival to 10% of controls using V-79 cells in the clonogenic assay, in anaerobic conditions (hypoxic conditions); format: functional; settings: Cricetulus griseus, V79; outline: as §3
[18] = Hypoxia-selective cytotoxicity required to reduce cell survival to 10% of controls using V-79 cells in the clonogenic assay, with N2; format: functional; settings: Cricetulus griseus, V79; outline: as §3
[19] = Hypoxia-selective cytotoxicity required to reduce cell survival to 10% of controls using V-79 cells in the clonogenic assay, with air; format: functional; settings: Cricetulus griseus, V79; outline: as §3
[20] = species on record: Rattus norvegicus; assay: Bioreduction experiment was conducted by incubation of the sulfoxides with rat liver S-9 fractions in anaerobic conditions (N2 2-hydroxypyrimidine); format: functional; outline: as §2
[21] = species on record: Rattus norvegicus; assay: Bioreduction experiment was conducted by incubation of the sulfoxides with rat liver S-9 fractions in anaerobic conditions (N2); format: functional; outline: as §2
[22] = species on record: Rattus norvegicus; assay: Bioreduction experiment was conducted by incubation of the sulfoxides with rat liver S-9 fractions in anaerobic conditions(N2, without cofactors); format: functional; outline: as §2
[23] = species on record: Rattus norvegicus; assay: Bioreduction experiment was conducted by incubation of the sulfoxides with rat liver S-9 fractions in anaerobic conditions(N2, benzaldehyde); format: functional; outline: as §2
[24] = species on record: Rattus norvegicus; assay: Bioreduction experiment was conducted by incubation of the sulfoxides with rat liver S-9 fractions in aerobic conditions(air ); format: functional; outline: as §2
[25] = species on record: Rattus norvegicus; assay: Bioreduction experiment was conducted by incubation of the sulfoxides with rat liver S-9 fractions in aerobic conditions(air, NADPH); format: functional; outline: as §2
[26] = species on record: Rattus norvegicus; assay: Bioreduction experiment was conducted by incubation of the sulfoxides with rat liver S-9 fractions in aerobic conditions(air, benzaldehyde); format: functional; outline: as §2
[27] = species on record: Rattus norvegicus; assay: Bioreduction experiment was conducted by incubation of the sulfoxides with rat liver S-9 fractions in anaerobic conditions(N2, menadione); format: functional; outline: as §2
[28] = species on record: Rattus norvegicus; assay: Bioreduction experiment was conducted by incubation of the sulfoxides with rat liver S-9 fractions in aerobic conditions(air without cofactors); format: functional; outline: as §2

Compound `Nc1ccc(Sc2ccc(N(CCCl)CCCl)cc2)cc1` has a pIC50 [1] of 5.60 and a Cytotoxicity [2] of 1.
For `[O-][S+](c1ccccc1)c1ccccc1` [(PHENYLSULFINYL)BENZENE], the Bioreduction [3] was 0%, the Bioreduction [4] was 0% and the E [5] was 2.3 -V. For the same compound, the Bioreduction [6] was 17.4%, the Bioreduction [7] was 0% and the Bioreduction [8] was 6%. The Bioreduction [9] was 0%, the Bioreduction [10] was 11.6 nmol/mg and the Bioreduction [11] was 0%. The Bioreduction [12] was 0%, the Bioreduction [13] was 0% and the Bioreduction [14] was 18%.
Compound `Nc1ccc(S(=O)(=O)c2ccc(N(CCCl)CCCl)cc2)cc1` has a pIC50 [1] of 4.57 and a Cytotoxicity [2] of 0.09.
With `[O-][S+](c1ccc(NCCCl)cc1)c1ccc(NCCCl)cc1` the IC90 [15] was 1580 µM, the Selectivity [16] was 0.7 and the IC90 [17] was 2210 µM.
For `O=[N+]([O-])c1ccc([S+]([O-])c2ccc(N(CCCl)CCCl)cc2)cc1` (configuration not stated), the pIC50 [1] was 4.66, the IC90 [18] was 182 µM and the IC90 [19] was 3680 µM. For the same compound, the Cytotoxicity [2] was 0.1 and the Selectivity [16] was 20.
Compound `Cl.ClCCN(CCCl)c1ccc(Sc2ccc(Nc3c4ccccc4nc4ccccc34)cc2)cc1` has a pIC50 [1] of 5.71 and a Cytotoxicity [2] of 1.
With `[O-][s+]1c2ccccc2c2cc(N(CCCl)CCCl)ccc21` (configuration not stated) the IC90 [15] was 210 µM, the Selectivity [16] was 1.3 and the E [5] was 2.03 -V. For the same compound, the Bioreduction [20] was 2.02%, the Bioreduction [21] was 0% and the Bioreduction [22] was 0.46%. The Bioreduction [23] was 1.68% and the IC90 [17] was 161 µM.
With `[O-][S+](c1ccc(N(CCCl)CCCl)cc1)c1ccc(N(CCCl)CCCl)cc1` the IC90 [15] was 3090 µM, the Selectivity [16] was 17 and the E [5] was 2.63 -V. It also gave a Bioreduction [24] of 0%, a Bioreduction [25] of 0% and a Bioreduction [26] of 0%. It also gave a Bioreduction [21] of 0%, a Bioreduction [22] of 0% and a Bioreduction [27] of 0%. The Bioreduction [28] was 0% and the IC90 [17] was 184 µM.
In the case of `O=[N+]([O-])c1ccc(Sc2ccc(N(CCCl)CCCl)cc2)cc1`, the pIC50 [1] was 5.65 and the Cytotoxicity [2] was 1.
